Data as given in ChEMBL document CHEMBL4350999, “Enhanced tumor retention of NTSR1-targeted agents by employing a hydrophilic cysteine cathepsin inhibitor” (Eur J Med Chem, 2019).
pKi: −log10 of the molar value. The source made the active and inactive calls. The rule behind the calls is not given here.

Legend:
[1] = Drug uptake in heart of SCID mouse xenografted with human HT-29 cells using 177Lu labelled compound at 0.37 MBq/mouse, iv co-treated with D-lysine at 40 mg/kg measured at 24 hrs by gamma counter analysis; type: ADME, organism-based; settings: in vivo
Procedure, shortened: (§1)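 Female SCID mice bore s.c. HT-29 xenografts (5 × 10^6 cells in Matrigel, about 80 mm3). D-lysine 40 mg/kg was co-injected i.v. with 10 μCi (0.37 MBq) of purified 177Lu-conjugate. Tissues were harvested at 24 h, weighed and gamma-counted, reported as %ID/g; mean ± SD, n = 5.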

[2] = Drug uptake in stomach of SCID mouse xenografted with human HT-29 cells pretreated for 1 hr with colchicine at 1 mg/kg, ip followed by 177Lu labelled compound at 0.37 MBq/mouse, iv measured at 24 hrs by gamma counter analysis; type: ADME, organism-based; settings: in vivo
Procedure, shortened: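 HT-29 xenograft SCID mice pretreated with colchicine 1 mg/kg i.p., then given 177Lu conjugate i.v. at 10 μCi (0.37 MBq)/mouse. Tissues excised at 24 h, weighed and gamma counted for %ID/g (n = 5, mean ± SD).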

[3] = Ratio of drug uptake in SCID mouse xenograted with human HT-29 cells assessed as tumour retention to drug uptake in muscle of SCID mouse xenografted with human HT-29 cells cotreated with D-lysine at 40 mg/kg measured after 24 hrs using 177Lu labelled compound; type: ADME, organism-based, Tumor/Muscle; settings: in vivo
[4] = Ratio of drug uptake in SCID mouse xenograted with human HT-29 cells assessed as tumour retention to drug uptake in liver of SCID mouse xenografted with human HT-29 cells cotreated with D-lysine at 40 mg/kg measured after 24 hrs using 177Lu labelled compound; type: ADME, organism-based, Tumor/Liver; settings: in vivo
Procathepsin L = Procathepsin L (Homo sapiens, UniProt P07711); test: Inhibition of human liver cathepsin L assessed as inhibition constant using Z-Phe-Arg-AMC as substrate measured every 5 mins for 1 hr by fluorescence assay
Procedure, shortened: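 Human liver cathepsin L in acetate buffer pH 5.5 (340 mM sodium acetate, 60 mM acetic acid, 1 mM EDTA, 3 mM DTT). Biological triplicate.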

[5] = Drug uptake in blood of SCID mouse xenografted with human HT-29 cells pretreated for 1 hr with colchicine at 1 mg/kg, ip followed by 177Lu labelled compound at 0.37 MBq/mouse, iv measured at 24 hrs by gamma counter analysis; type: ADME, organism-based; settings: in vivo
Procedure, shortened: (§2)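 Female SCID mice bearing s.c. flank HT-29 xenografts (5 × 10^6 cells in Matrigel, ~80 mm3). Given 10 μCi (0.37 MBq) 177Lu conjugate i.v. by tail vein; groups sacrificed at 4, 24, 72 h. Tissues weighed and gamma-counted as %ID/g, excretion as %ID; n = 5, mean ± SD. Blocking arms: colchicine 1 mg/kg i.p. beforehand, or D-lysine 40 mg/kg co-injected.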

[6] = Drug retention in tumor lysates of mouse xenografted with human HT-29 cells assessed as macromolecule associated radioactivity at 29.6 MBq measured after 72 hrs using 177Lu labelled compound by gamma counter analysis relative to control; type: ADME, tissue-based, Neoplasm; settings: in vivo
Procedure, shortened: (§3)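 HT-29 xenograft mice given 800 μCi (29.6 MBq) 177Lu conjugate i.v. and killed at 72 h. Tumor, liver and kidney homogenized in RIPA with protease inhibitor and supernatants run on SDS-PAGE autoradiography. Other supernatant aliquots filtered through 10 kDa MWCO devices to give the % macromolecule-associated radioactivity; n = 3.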

[7] = Drug uptake in large intestine of SCID mouse xenografted with human HT-29 cells using 177Lu labelled compound at 0.37 MBq/mouse, iv co-treated with D-lysine at 40 mg/kg measured at 24 hrs by gamma counter analysis; type: ADME, organism-based; settings: in vivo; procedure, shortened: as §1
[8] = Drug uptake in liver of SCID mouse xenografted with human HT-29 cells using 177Lu labelled compound at 0.37 MBq/mouse, iv co-treated with D-lysine at 40 mg/kg measured at 24 hrs by gamma counter analysis; type: ADME, organism-based; settings: in vivo; procedure, shortened: as §1
[9] = Drug uptake in large intestine of SCID mouse xenografted with human HT-29 cells pretreated for 1 hr with colchicine at 1 mg/kg, ip followed by 177Lu labelled compound at 0.37 MBq/mouse, iv measured at 24 hrs by gamma counter analysis; type: ADME, organism-based; settings: in vivo
Procedure, shortened: (§4)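 HT-29 flank xenografts in female SCID mice (5 × 10^6 cells in Matrigel, about 80 mm3). Colchicine 1 mg/kg was given i.p. before a tail-vein injection of 10 μCi (0.37 MBq) of purified 177Lu-conjugate. Tissues were taken at 24 h, weighed and gamma-counted as %ID/g; mean ± SD, n = 5.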

[10] = Drug excretion in SCID mouse xenografted with human HT-29 cells using 177Lu labelled compound at 0.37 MBq/mouse, iv co-treated with D-lysine at 40 mg/kg measured at 24 hrs by gamma counter analysis; type: ADME, organism-based; settings: in vivo; procedure, shortened: as §2
Cathepsin B [11] = biological target: T1, Cathepsin B (Homo sapiens, UniProt P07858); test: Inhibition of human liver cathepsin B assessed as inhibition constant using Z-Arg-Arg-AMC as substrate measured every 5 mins for 1 hr by fluorescence assay
[12] = Drug uptake in bone of SCID mouse xenografted with human HT-29 cells pretreated for 1 hr with colchicine at 1 mg/kg, ip followed by 177Lu labelled compound at 0.37 MBq/mouse, iv measured at 24 hrs by gamma counter analysis; type: ADME, organism-based, Bone element; settings: in vivo; procedure, shortened: as §4
[13] = Drug retention in tumor of mouse xenografted with human HT-29 cells assessed as tissue-conjugate adduct formation at 29.6 MBq co-treated with D-lysine at 40 mg/kg measured after 72 hrs using 177Lu labelled compound by SDS-PAGE analysis; type: ADME, organism-based, Neoplasm; settings: in vivo
Cathepsin B [14] = biological target: T1, Cathepsin B; test: Binding affinity to cathepsin B in human HT-29 cells assessed as intracellular adduct formation at 0.74 MBq incubated for 4 hrs in presence of DOTA-beta-ala-[N-alpha-Me8, Dmt11, Tle12] NT6-13 using 177Lu labelled compound by SDS-PAGE analysis; type: cell-based; set-up: dose or concentration left out as unconfirmed
Procedure, shortened: (§5)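 HT-29 cells (1 × 10^6/well) incubated 4 h at 37 °C with 177Lu conjugate (20 μCi, 0.74 MBq) in 1 mL medium, with or without E-64 (10 μM) or NTSR1 peptide N1 (20 μM). Cells washed and refed; at set times cells pooled, RIPA-lysed with protease inhibitor. Lysates heated 85 °C 2 min, run on 16% tris-glycine SDS-PAGE, and phosphor autoradiography taken after 72 h exposure.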

[15] = Drug uptake in small intestine of SCID mouse xenografted with human HT-29 cells using 177Lu labelled compound at 0.37 MBq/mouse, iv co-treated with D-lysine at 40 mg/kg measured at 24 hrs by gamma counter analysis; type: ADME, organism-based; settings: in vivo
[16] = Drug uptake in brain of SCID mouse xenografted with human HT-29 cells using 177Lu labelled compound at 0.37 MBq/mouse, iv co-treated with D-lysine at 40 mg/kg measured at 24 hrs by gamma counter analysis; type: ADME, organism-based; settings: in vivo; procedure, shortened: as §1
Cathepsin B [17] = biological target: T1, Cathepsin B; test: Binding affinity to cathepsin B in human HT-29 cells assessed as intracellular adduct formation at 0.74 MBq incubated for 4 hrs in presence of E-64 using 177Lu labelled compound by SDS-PAGE analysis; type: cell-based; set-up: dose or concentration left out as unconfirmed; procedure, shortened: as §5
[18] = Drug retention in liver lysates of mouse xenografted with human HT-29 cells assessed as macromolecule associated radioactivity at 29.6 MBq measured after 72 hrs using 177Lu labelled compound by gamma counter analysis relative to control; type: ADME, tissue-based; settings: in vivo; procedure, shortened: as §3

Chain of Procathepsin L (P07711 whole entry): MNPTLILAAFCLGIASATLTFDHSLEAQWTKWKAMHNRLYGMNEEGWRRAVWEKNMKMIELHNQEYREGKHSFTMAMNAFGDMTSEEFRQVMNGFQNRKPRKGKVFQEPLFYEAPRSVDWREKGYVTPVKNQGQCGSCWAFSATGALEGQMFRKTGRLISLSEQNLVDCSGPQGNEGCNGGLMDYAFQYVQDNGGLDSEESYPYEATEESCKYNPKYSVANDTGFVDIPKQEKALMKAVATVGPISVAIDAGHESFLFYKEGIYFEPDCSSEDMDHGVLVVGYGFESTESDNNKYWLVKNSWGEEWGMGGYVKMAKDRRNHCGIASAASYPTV

`Cc1cc(O)cc(C)c1C[C@H](NC(=O)[C@@H]1CCCN1C(=O)[C@H](CCCNC(=N)N)NC(=O)[C@H](CCCNC(=N)N)N(C)C(=O)[C@@H]1CCCN1C(=O)[C@H](CCCCN)NC(=O)[C@@H](CO)NC(=O)[C@@H](CO)NC(=O)[C@@H](CO)NC(=O)[C@H](Cc1cn(CCNC(=O)[C@H](CCCNC(=N)N)NC(=O)[C@H](CC(C)C)NC(=O)C2OC2C(=O)O)nn1)NC(=O)CN1CCN(CC(=O)O)CCN(CC(=O)O)CCN(CC(=O)O)CC1)C(=O)N[C@H](C(=O)N[C@@H](CC(C)C)C(=O)O)C(C)(C)C` (some centres undefined) showed a Drug uptake [1] of 0.14 % ID/g, a Drug uptake [2] of 0.29 % ID/g and a Ratio [3] of 250. For the same compound, the Ratio [4] was 9.6, the pKi (Procathepsin L) was 7.12 and the Drug uptake [5] was 0.06 % ID/g. It also gave a Drug uptake [6] of 80%, a Drug uptake [7] of 0.8 % ID/g and a Drug uptake [8] of 0.65 % ID/g. The Drug uptake [9] was 0.67 % ID/g, the Drug excretion [10] was 83 %ID and the pKi (Cathepsin B [11]) was 6.96. For the same compound, the Drug uptake [12] was 0.36 % ID/g, the Drug uptake [13] was “Active” and the Activity (Cathepsin B [14]) was “inactive”. The Drug uptake [15] was 1.47 % ID/g, the Drug uptake [16] was 0.02 % ID/g and the Activity (Cathepsin B [17]) was “Active”. The Drug uptake [18] was 80%.
